Calls of active or inactive are those of the source. No cut-off for these calls is given here.

The test system of series [1] is A-431. Kind of series: Cytotoxicity against human A431 cells assessed as reduction in cell viability at 1 uM preincubated for 4 hrs followed by 90 J/cm'-2 ultrasound irradiation measured after 24 hrs by MTT assay. In kind it is functional, cell-based. In outline: (§1)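 A431 squamous carcinoma cells were seeded and incubated with ALA (1 or 2 μM) for 4 h. They were then exposed to either red light (630 nm ± 15 nm) or ultrasound. Viability was read by MTT assay 24 h after treatment.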
A general note: Tetrazolium dyes change colour on reduction, which living cells bring about.

For series [2], the system named is A-431. Description: Cytotoxicity against human A431 cells assessed as reduction in cell viability at 2 uM preincubated for 4 hrs followed by 90 J/cm'-2 ultrasound irradiation measured after 24 hrs by MTT assay relative to control. The note with it: A-431, light or radiation study. Type of series: functional. In outline:
as §1

The test system of series [3] is A-431. Description: Cytotoxicity against human A431 cells assessed as reduction in cell viability at 1 uM preincubated for 4 hrs followed by 5 J/cm'-2 red light irradiation measured after 24 hrs by MTT assay. In kind it is functional, cell-based. In outline: as §1
Series [4] has as its system A-431. Description: Cytotoxicity against human A431 cells assessed as reduction in cell viability at 2 uM preincubated for 4 hrs followed by 5 J/cm'-2 red light irradiation measured after 24 hrs by MTT assay relative to control. Type of series: functional. As to conditions: A-431, light or radiation study. The gist of the method:
as §1

Series [5] relates to A-431. Description: Antitumor activity against human A431 cells ectopically xenografted in topically dosed SCID mouse assessed as tumor growth pretreated for 4 hrs via Metvix cream followed by 220 J/cm'-2 ultrasound irradiation measured on day 7 post dosing relative to control. Type of series: functional. For orientation: In xenograft studies the graft and the host belong to different species.

Series [6] deals with Mus musculus. Description: Toxicity in topically dosed SCID mouse xenografted ectopically with human A431 cells assessed as reduction in body weight pretreated for 4 hrs via Metvix cream followed by 220 J/cm'-2 ultrasound irradiation measured on day 7 post dosing. In kind it is organism-based, A-431. As to conditions: in vivo, topical_or_ocular.
Series [7] deals with A-431. Description: Antitumor activity against human A431 cells ectopically xenografted in topically dosed SCID mouse assessed as tumor growth treated for 4 hrs via Metvix cream measured on day 7 post dosing relative to control. In kind it is functional.
For series [8], the system named is A-431. Kind of series: Antitumor activity against human A431 cells ectopically xenografted in topically dosed SCID mouse assessed as tumor growth pretreated for 4 hrs via Metvix cream followed by 40 J/cm'-2 red light irradiation measured on day 7 post dosing relative to control. Type of series: functional.
Series [9] has as its system Mus musculus. Description: Toxicity in topically dosed SCID mouse xenografted ectopically with human A431 cells assessed as reduction in body weight pretreated for 4 hrs via Metvix cream followed by 40 J/cm'-2 red light irradiation measured on day 7 post dosing. Type of series: organism-based, A-431. As to conditions: in vivo, topical_or_ocular.
Series [10] can be described thus: Induction of ROS generation in EtOH/H2O solution assessed as reduction in DPBF absorbance at 0.5 uM preincubated with compound followed by white light irradiation for 30 mins by UV-visible spectrometric analysis relative to control. In kind it is physicochemical. Also on record: scale not given: the % may be the effect or the level left. As to conditions: 0.5 h.

Series [11] can be described thus: Induction of ROS generation in EtOH/H2O solution assessed as reduction in DPBF absorbance at 0.5 uM preincubated with compound followed by ultrasound irradiation for 30 mins by UV-visible spectrometric analysis relative to control. Type of series: physicochemical. Also on record: scale not given: the % may be the effect or the level left. The note with it: 0.5 h.

Series [12] has as its system HeLa. Description: Cytotoxicity against human HeLa cells assessed as reduction in cell viability at 0.5 uM preincubated for 3 hrs followed by 45 J/cm'-2 ultrasound irradiation for 30 sec measured after 24 hrs by MTT assay relative to control. In kind it is functional. The note with it: light or radiation study.
The test system of series [13] is HeLa. Kind of series: Cytotoxicity against human HeLa cells assessed as reduction in cell viability at 0.5 uM preincubated for 3 hrs followed by 11.4 J/cm'-2 white light irradiation for 30 sec measured after 24 hrs by MTT assay relative to control. In kind it is functional. The note with it: light or radiation study.
Series [14] is described as follows: Cytotoxicity against mouse RIF1 cells assessed as reduction in cell viability at 0.5 uM preincubated for 3 hrs followed by 22.8 J/cm'-2 white light irradiation for 60 sec measured after 24 hrs by MTT assay relative to control. In kind it is functional. As to conditions: RIF-1, light or radiation study.
The nature of series [15]: Cytotoxicity against mouse B16-F10-luc2 cells assessed as reduction in cell viability at 0.5 uM preincubated for 3 hrs followed by 90 J/cm'-2 ultrasound irradiation for 60 sec measured after 24 hrs by MTT assay relative to control. As to conditions: B16-F10-luc2, light or radiation study. Type of series: functional.
Series [16] concerns HeLa. Kind of series: Cytotoxicity against human HeLa cells assessed as reduction in cell viability at 0.5 uM preincubated for 3 hrs followed by 22.8 J/cm'-2 white light irradiation for 60 sec measured after 24 hrs by MTT assay relative to control. Type of series: functional. As to conditions: light or radiation study.
A short description of series [17]: Cytotoxicity against mouse RIF1 cells assessed as reduction in cell viability at 0.5 uM preincubated for 3 hrs followed by 90 J/cm'-2 ultrasound irradiation for 60 sec measured after 24 hrs by MTT assay relative to control. Type of series: functional. The note with it: RIF-1, light or radiation study.
Series [18] in a line: Cytotoxicity against mouse B16-F10-luc2 cells assessed as reduction in cell viability at 0.5 uM preincubated for 3 hrs followed by 22.8 J/cm'-2 white light irradiation for 60 sec measured after 24 hrs by MTT assay relative to control. In kind it is functional. As to conditions: B16-F10-luc2, light or radiation study.
Series [19] concerns RIF-1. Description: Cytotoxicity against mouse RIF1 cells assessed as reduction in cell viability at 0.5 uM preincubated for 3 hrs followed by white light irradiation through 3.4 to 6.8 mm guinea pig skin barrier by MTT assay. Type of series: functional, cell-based.
Series [20] is described as follows: Antitumor activity against mouse B16-F10-luc2 cells ectopically xenografted in nude mouse assessed as tumor growth at 100 uM pretreated with compound followed by ultrasound irradiation measured up to 6 days post dosing relative to control. Type of series: functional.
For series [21], the system named is HeLa. Kind of series: Cytotoxicity against human HeLa cells assessed as reduction in cell viability at 0.5 uM preincubated for 3 hrs followed by 90 J/cm'-2 ultrasound irradiation for 60 sec measured after 24 hrs by MTT assay relative to control. Type of series: functional. As to conditions: light or radiation study.
Series [22] relates to Mus musculus. Kind of series: Toxicity in nude mouse xenografted ectopically with mouse B16-F10-Luc2 cells assessed as reduction in body weight at 100 uM pretreated with compound followed by white light irradiation measured up to 6 days post dosing relative to control. The note with it: in vivo. In kind it is organism-based.
A short description of series [23]: Antitumor activity against mouse B16-F10-luc2 cells ectopically xenografted in nude mouse assessed as tumor growth at 100 uM pretreated with compound followed by ultrasound irradiation measured on day 4 post dosing relative to control. In kind it is functional.
Series [24] is described as follows: Cytotoxicity against mouse RIF1 cells assessed as reduction in cell viability at 0.5 uM preincubated for 3 hrs followed by 11.4 J/cm'-2 white light irradiation for 30 sec measured after 24 hrs by MTT assay relative to control. In kind it is functional. As to conditions: RIF-1, light or radiation study.
The nature of series [25]: Cytotoxicity against mouse B16-F10-luc2 cells assessed as reduction in cell viability at 0.5 uM preincubated for 3 hrs followed by 45 J/cm'-2 ultrasound irradiation for 30 sec measured after 24 hrs by MTT assay relative to control. In kind it is functional. The note with it: B16-F10-luc2, light or radiation study.
In series [26] the test system is RIF-1. Description: Cytotoxicity against mouse RIF1 cells assessed as reduction in cell viability at 0.5 uM preincubated for 3 hrs followed by ultrsound irradiation through 3.4 to 6.8 mm guinea pig skin barrier by MTT assay. In kind it is functional, cell-based.
For series [27], the system named is Mus musculus. Kind of series: Toxicity in nude mouse xenografted ectopically with mouse B16-F10-Luc2 cells assessed as reduction in body weight at 100 uM pretreated with compound followed by ultrasound irradiation measured up to 6 days post dosing relative to control. In kind it is organism-based. As to conditions: in vivo.
The nature of series [28]: Cytotoxicity against mouse B16-F10-luc2 cells assessed as reduction in cell viability at 0.5 uM preincubated for 3 hrs followed by 11.4 J/cm'-2 white light irradiation for 30 sec measured after 24 hrs by MTT assay relative to control. In kind it is functional. As to conditions: B16-F10-luc2, light or radiation study.
Series [29] can be described thus: Cytotoxicity against mouse RIF1 cells assessed as reduction in cell viability at 0.5 uM preincubated for 3 hrs followed by 45 J/cm'-2 ultrasound irradiation for 30 sec measured after 24 hrs by MTT assay relative to control. Type of series: functional. As to conditions: RIF-1, light or radiation study.
Series [30] is described as follows: Antitumor activity against mouse B16-F10-luc2 cells ectopically xenografted in nude mouse assessed as tumor growth at 100 uM pretreated with compound followed by white light irradiation measured on day 4 post dosing relative to control. In kind it is functional.

What is called inhibition is the change of the read-out against control, counted positive when it falls. Regarding `NCC(=O)CCC(=O)O` [AMINOLEVULINIC ACID], the inhibition entry in series [1] and in [3] was “Active” throughout. In addition, the inhibition at 2 µM in series [2] worked out at 31%; in [4], 43%.
As to `COC(=O)CCC(=O)CN` [METHYL AMINOLEVULINATE], the Activity in series [5] is 11%; in [6], “Non-toxic”; in series [7], 90%; in series [8], 22%; in series [9] it was “Non-toxic”.
With `C=CC1=C(C)c2cc3[nH]c(cc4nc(cc5[nH]c(cc1n2)c(C)c5CCC(=O)O)C(CCC(=O)O)=C4C)c(C)c3C=C` [PROTOPORPHYRIN], the results for the Activity in [10] and in series [11] were 60% and 17%, respectively.
In the case of `O=C([O-])c1c(Cl)c(Cl)c(Cl)c(Cl)c1-c1c2cc(I)c(=O)c(I)c-2oc2c(I)c([O-])c(I)cc12.[Na+].[Na+]` [ROSE BENGAL SODIUM], the inhibition at 0.5 µM turned out to be 50% in series [12]; 50% in [13]; 50% in [14]; 40% in series [15]; 50% in [16]; 50% in series [17]. In addition, the inhibition at 0.5 µM in [18] came out at 18%; in series [21] it was 50%; in [24], 50%; in [25] it was 25%; in series [28] it was 7%; in series [29], 50%. The inhibition entry in series [19] was “inactive”. The Activity result was “Active” in series [10]; “Active” in series [11]; 400% in series [20]; “Non-toxic” in [22]; 120% in [23]; “Non-toxic” in [27]. In addition, the Activity in [30] worked out at 400%. Besides, the inhibition entry in [26] was “Active”.

(Values after ChEMBL document CHEMBL3808313, “Comparing the efficacy of photodynamic and sonodynamic therapy in non-melanoma and melanoma skin cancer” (Bioorg Med Chem, 2016).)
